# Only some compounds are listed: those with a hit (about 1.2% of all), similar ones and a draw of the others.
# Yeast superoxide: caloric restriction mimetics inhibiting age-related superoxide in yeast; 330,000 compounds, 0.18% hits; superoxide response (% of plate mean), % at 10 µM; AID 2690; S. cerevisiae aged cells, superoxide DHE fluorescence; active compounds read low;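 active = superoxide response under a set limit, about three screen SD below normal, cut at about 65% in these data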;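 also: yeast aged for seven days with compound at 30 °C before DHE staining; 100% = average MFI of all compound-treated wells on the plate with controls excluded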
# ARFGAP1 inhibitor: inhibits rat ARF GTPase activating protein 1. inhibition, % at 16.5 µM. 360,000 compounds, 0.26% hits. Q62848. Arfgap1-stimulated ARF1 GTP hydrolysis, GDP FP detection;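 active = inhibition above a per-plate limit, mean inhibition of low control wells plus 3 SD, cut at about 25% in these data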;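 also: 0% = DMSO wells with enzyme and 100% = wells lacking Arfgap1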
# Target sequence (Q62848 1-136 limits assumed): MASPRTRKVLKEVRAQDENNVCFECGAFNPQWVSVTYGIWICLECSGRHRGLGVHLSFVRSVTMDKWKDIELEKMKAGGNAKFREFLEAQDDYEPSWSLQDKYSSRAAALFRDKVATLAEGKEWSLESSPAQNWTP
#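 Assay system: purified rat His6-Arfgap1 residues 1-136 (GAP domain); Reagent: human Δ17 ARF1 bound to GTP; Dosing: 16.5 µM single point, 1.26% DMSO; Times: GTP hydrolysis reaction 2 h at 25 °C; Signal: FP, GDP Alexa 633 tracer displaced from anti-GDP antibody, 620/688 nm; Measure: % inhibition from polarization.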
# LANA-H2A inh: blocks KSHV LANA binding to histone H2A/H2B; Q9QR71; cell-free LANA-H2A/H2B peptide, fluorescence polarization; inhibition, % (concentration not given with the values); 320,000 compounds, 0.6% hits; in the data active = inhibition mostly above about 10%, no sharp cut-off; inactive = mostly below about 6.7%
# proCasp7 act: counter-screen for procaspase-3 activators: activators of human procaspase-7 | recombinant procaspase-7, Ac-DEVD-pNA absorbance 405 nm; D23A/D198A/D206A triple mutant, cannot self-cleave; scale: DMSO 0, 5 µM enzyme 100 | activation, % at 8.5 µM | 330,000 compounds, 0.093% hits | AID 463210;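 active = percent activation above the screen-wide mean plus 3 SD, cut at about 25% in these data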
#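 Assay system: Uncleavable procaspase-7 mutant enzyme; Input: 2 µM procaspase-7 mutant as dispensed; Also added: DEVD-pNA substrate; Medium: Zinc-free HEPES pH 7.4 with 300 mM NaCl, 0.01% Triton X-100; Timing: 1 h compound preincubation, 2 h substrate cleavage, 25 °C; Measured by: Epi-absorbance of released pNA at 405 nm, two timepoints.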
# proCasp3 act: procaspase-3 (human) activation. 330,000 compounds, 0.11% hits. activation, % at 8.5 µM. P42574. AID 463141. recombinant procaspase-3 D3A, Ac-DEVD-pNA absorbance 405 nm;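 active = activation above the mean of all tested compounds plus 3 SD, cut at about 21% in these data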;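 also: 0% = DMSO alone and 100% = DMSO wells spiked with extra 5 µM PC-3 D3A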
#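 assay system = Procaspase-3 D3A mutant | signal = absorbance at 405 nm, 0 and 120 min | times = 1 h preincubation plus 2 h reaction at 25 °C | repeats = single replicate | read-out = % activation between DMSO and enzyme-spiked controls | medium = Zinc-free HEPES saline buffer with Triton X-100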
# ASAP1 inh: blocks human ASAP1-stimulated Arf1 GTP hydrolysis. GDP FP detection. 360,000 compounds, 0.19% hits. AID 624377. inhibition, % at 16.5 µM. Q9ULH1; in the data active = inhibition above about 25%;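 also: 0% = vehicle with enzyme and substrate and 100% = no enzyme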
# Target sequence (Q9ULH1 325-724 limits assumed): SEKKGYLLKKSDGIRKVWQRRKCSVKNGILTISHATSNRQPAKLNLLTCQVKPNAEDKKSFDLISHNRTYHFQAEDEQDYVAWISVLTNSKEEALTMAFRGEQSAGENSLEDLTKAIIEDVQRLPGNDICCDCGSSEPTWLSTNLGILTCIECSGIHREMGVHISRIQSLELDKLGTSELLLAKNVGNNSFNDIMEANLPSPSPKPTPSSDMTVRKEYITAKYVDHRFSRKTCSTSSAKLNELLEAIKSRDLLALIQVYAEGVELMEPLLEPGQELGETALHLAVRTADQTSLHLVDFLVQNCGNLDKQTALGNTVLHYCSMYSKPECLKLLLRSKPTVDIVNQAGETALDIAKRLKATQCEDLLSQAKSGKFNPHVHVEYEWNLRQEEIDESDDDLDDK
# Superoxide pick: yeast aging superoxide inhibition, cherry pick confirmation | shares compounds with Yeast superoxide | 850 compounds, 1% hits | S. cerevisiae aging, superoxide DHE fluorescence; active compounds read low | superoxide response (% of plate), % at 10 µM;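 active = superoxide signal below 65% of the plate average of sample wells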;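 also: cells aged with compound for 7 days at 30 degrees C before staining; 100% equals mean DHE fluorescence of all compound wells on the plate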
# DHE fluor count: counter-screen for compounds affecting DHE oxidation and fluorescence in yeast; shares compounds with Yeast superoxide; 850 tested, under 10 active; fluorescence response, % at 10 µM; S. cerevisiae BY4741, flow cytometry; active compounds read low; AID 435000;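 active = fluorescence response below 15%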;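 also: percent of the mean fluorescence averaged over all compound wells on the plate; lower means stronger quenching of DHE signal or ROS scavenging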
# * hit, by the source's call; · = no result shown.
SMILES,Yeast superoxide,ARFGAP1 inhibitor,LANA-H2A inh,proCasp7 act,proCasp3 act,ASAP1 inh,Superoxide pick,DHE fluor count
Cc1nc(Nc2ccc(S(=O)(=O)N3CCCCC3C)cc2)c2nnn(Cc3ccccc3)c2n1 (stereo not drawn),59*,-1,-4,-1,1,-5,106,109
Cc1cc(NC(=O)c2ccccc2F)nc2c1c(=O)oc1ccccc12,73,5,0,8,1,10,·,·
O=C(C[n+]1cccc(C(=O)Nc2ccccc2)c1)c1ccc([N+](=O)[O-])cc1,117,-3,0,-1,-2,5,·,·
CCN(CC)CCn1c2c(c(SCC(=O)Nc3cccc4ccccc34)nc1=O)CCCC2,115,9,1,8,-2,-7,·,·
Cc1cc(N)ccc1NC(=O)CN1CCCC1,64*,2,2,-11,2,7,91,92
COc1cccc(C(=O)OCC(=O)NCC2CCCO2)c1 (stereo not drawn),101,-6,5,11,9,0,·,·
CC(=O)c1ccc(NS(=O)(=O)c2ccccc2)cc1,104,12,1,3,-4,19,94,86
O=C(CN1CCN(CC(=O)Nc2ccccc2Cl)CC1)Nc1ccc(F)c(F)c1,44*,-17,1,10,-5,8,95,94
CCc1ccccc1NC(=O)Cn1nc(C)n2cccc2c1=O,63*,1,-9,7,5,-14,98,88
CC1CCN(C(=O)COC(=O)CCC(=O)c2ccc(F)cc2)CC1,108,-10,-2,-1,3,8,·,·
COCc1cn(CC[C@@H]2CC[C@@H](NC(=O)Nc3ccc4c(c3)OCO4)[C@@H](CO)O2)nn1,·,17,·,·,·,2,·,·
CCOC(=O)C(Cc1cc(N)c(Oc2ccc(OC)cc2)c(N)c1)NC(C)=O (stereo not drawn),·,-2,·,·,·,10,·,·
CC(C)OC(=O)c1ccc2nc3ccccc3nc2c1,53*,5,3,0,-6,7,83,101
COc1cccc(NC(=O)CN(C)C(=O)c2cc(-c3ccc(C)o3)nc3ccccc23)c1,102,3,60*,-3,2,-3,·,·
CCCCc1c(C)c(C#N)c2nc3ccccc3n2c1NCCN(C)C,·,-9,·,·,·,-8,·,·
CN(c1ccccc1)S(=O)(=O)c1ccc(C(=O)NCC(c2ccco2)N2CCCCC2)cc1 (stereo not drawn),109,15,39*,-1,0,-2,·,·
CCCCCc1ccc(OCCCC[n+]2ccccc2)c(CCCCC)c1,89,·,11,1,-1,·,88,97
CCCCC1C2C(=O)N(c3ccc(C)cc3)C(=O)C2ON1c1ccccc1 (stereo not drawn),76,3,2,-4,-4,4,·,·
COc1ccc(C2(c3ccc(OC(C)=O)cc3OC(C)=O)CC(c3ccccc3)NC(=S)N2)cc1 (stereo not drawn),61*,5,-3,-13,5,22,120,123
CCCCCc1ccc(OCCCC[n+]2cccc(C)c2)c(CCCCC)c1,100,-1,3,-4,0,1,105,89
COc1ccc(C2CC(c3ccccc3Br)=NN2c2ccc(S(N)(=O)=O)cc2)cc1 (stereo not drawn),100,17,·,16,21,14,·,·
CC(C)n1c2ccccc2c2cc([N+](=O)[O-])ccc21,96,-4,9,1,2,-2,100,110
CCN(C(=O)CN1CCCCC1)c1c(N)n(Cc2ccccc2)c(=O)[nH]c1=O,86,-7,1,7,-3,4,·,·
COc1cc(C)c(Cl)cc1S(=O)(=O)N1CCCC1,100,2,0,-3,-2,1,103,90
COC(=O)CCCC1=CC2=CC(=O)C(C)(OC(=O)c3cccs3)C(=O)C2=CN1Cc1ccccc1 (stereo not drawn),96,-6,1,-3,4,-4,·,·
SMILES,Yeast superoxide,ARFGAP1 inhibitor,LANA-H2A inh,proCasp7 act,proCasp3 act,ASAP1 inh,Superoxide pick,DHE fluor count
CCOC(=O)C(CC)n1cnc2c(nnn2-c2cccc(OC)c2)c1=O (stereo not drawn),65*,2,-2,10,-8,2,107,95
COc1ccc2c3c(cccc13)N(C)N=C2C,59*,-13,8,-4,3,-4,74,95
Cc1ccc(N=C2NC(=O)/C(=C/c3cccs3)S2)cc1C,59*,-6,1,10,-10,-3,94,90
COc1ccc(OC)c(/C=N/NC(=O)c2cc3c(OC)cc(OC)cc3[nH]2)c1,92,5,0,23,3,0,·,·
CN(CC(O)Cn1c2ccccc2c2ccccc21)S(C)(=O)=O (stereo not drawn),101,1,-2,-7,-2,-3,101,97
O=C(CNCC(=O)Nc1ccc(F)c(F)c1F)Nc1ccc(F)c(F)c1F,65*,-12,-3,6,0,-1,96,92
CCOCCCNC(=O)C(NC(=O)c1ccccc1O)c1ccc(C)cc1 (stereo not drawn),107,6,1,-5,-16,-2,·,·
CC(C)(C)c1oc(C(=O)O)cc1CN1CCOCC1,94,3,2,-1,5,-8,·,·
Cc1c(C(=O)Nc2ccccc2)cn2c(nc3ccccc32)c1C#N,84,4,5,-14,-10,-1,·,·
COc1ccc(C2CC(=O)CC(=O)C2n2cncn2)cc1 (stereo not drawn),99,-4,-5,-5,-3,-1,·,·
Cc1ccc(C)c(N2C(=O)C3C4C=CC(CC4)C3C2=O)c1 (stereo not drawn),96,0,6,1,0,-3,·,·
CC(C)=C[C@H]1C[C@H](C)[C@H]2CC[C@H](C)c3c(O[C@@H]4O[C@@H](C)[C@@H](O)[C@@H](O)[C@@H]4O)c(O)c(C)c1c32,·,11,·,·,·,0,·,·
COCCn1cnc2c(c1=O)c1nc3ccccc3nc1n2/N=C/c1ccco1,102,2,5,-1,5,-6,·,·
CC(Sc1ccc(S(=O)(=O)N2CCOCC2)cn1)C(=O)Nc1ccc(Cl)cc1Cl (stereo not drawn),99,0,24*,1,6,2,·,·
Cc1cc(Oc2ccc(=O)n(C)n2)nc(SCCOc2ccccc2)n1,15*,10,-6,6,-10,-11,107,93
Cc1cc(=O)oc2c(C)c(OCC(=O)NC3CC(C)(C)NC(C)(C)C3)ccc12,95,-1,1,9,-7,8,·,·
COc1cc(CN2CCNC(=O)C2CC(=O)N(C)CCCN2CCOCC2)cc(OC)c1 (stereo not drawn),109,0,2,9,6,7,·,·
Cc1c(Cc2ccccc2)c(NCCN(C)C)n2c(nc3ccccc32)c1C#N,59*,-10,-1,1,-7,1,82,119
